From PMC2800315 (Japanese Journal of Clinical Oncology, 2009)
Like-named read-outs stand apart in the source and are kept apart here.

What was measured:
[1] = Pharmacokinetics of RAD001 in blood, Phase I once-daily oral dosing; type: in vivo, Japanese patients; details: for CL/F / AUC / Cmax: mean ± SD; for AUC / Cmax / Tmax: human, whole blood, oral; for AUC: AUCτ, 0 to 24 h
Outline: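 Adults aged ≥20 years, Japanese, with refractory advanced tumours; strong CYP3A4 inhibitors or inducers excluded. Oral dosing once daily at 2.5, 5 or 10 mg in continuous 28-day cycles. Per cohort: Cmax, tmax, AUC 0–24 h and CL/F. Descriptive statistics, means ± SD.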

[2] = patients with advanced cancer, cited from earlier work; for AUCτ: mean
[3] = 673 renal transplant patients; cited from earlier work
[4] = 2.5 mg/day, Day 1, 2.5 mg/day (n = 3)
[5] = 2.5 mg/day, Day 15, 2.5 mg/day (n = 3)
[6] = 5 mg/day, Day 1, 5 mg/day (n = 3)
[7] = 5 mg/day, Day 15, 5 mg/day (n = 3)
[8] = 10 mg/day, Day 1, 10 mg/day (n = 3)

SMILES: CO[C@H]1C[C@@H]2CC[C@@H](C)[C@@](O)(O2)C(=O)C(=O)N2CCCC[C@H]2C(=O)O[C@H]([C@H](C)C[C@@H]2CC[C@@H](OCCO)[C@H](OC)C2)CC(=O)[C@H](C)/C=C(\C)[C@@H](O)[C@@H](OC)C(=O)[C@H](C)C[C@H](C)/C=C/C=C/C=C/1C [RAD001, everolimus]
- CL/F ([1]; Day 15, 2.5 mg/day (n = 3)): 19.1 ± 3.26 L/h
- CL/F ([1]; Day 15, 5 mg/day (n = 3)): 9.94 ± 3.21 L/h
- CL/F ([1]; Day 15, 10 mg/day (n = 3)): 14.3 ± 2.23 L/h
- Time at which Cmax was apparent ([1]; after administration of a single oral dose): 2 h
- Time to Cmax ([1]; after oral administration): 1 to 2 h
- Increase of Cmax and AUCτ with dose ([1]; day 1, 2.5 to 10 mg): almost dose-proportionally
- Exposure (AUCτ) after multiple dosing (day 15) relative to single dose (day 1) ([1]; days 1 and 15): about twice
- AUC [1, 4]: 85.2 ± 18.7 ng·h/mL
- AUC [1, 5]: 134 ± 24.1 ng·h/mL
- Cmax [1, 4]: 15.1 ± 2.48 ng/mL
- Cmax [1, 5]: 16.8 ± 1.33 ng/mL
- Tmax ([1]; 2.5 mg/day, tmax Median, Day 1, 2.5 mg/day (n = 3)): 1.98 h
- Tmax ([1]; 2.5 mg/day, tmax Range, Day 1, 2.5 mg/day (n = 3)): 0.98 to 2 h
- Tmax ([1]; 2.5 mg/day, tmax Range, Day 15, 2.5 mg/day (n = 3)): 1 to 1.98 h
- AUC [1, 6]: 211 ± 50 ng·h/mL
- AUC [1, 7]: 543 ± 189 ng·h/mL
- Cmax [1, 6]: 31.5 ± 3.4 ng/mL
- Cmax [1, 7]: 57.6 ± 17.6 ng/mL
- Tmax ([1]; 5 mg/day, tmax Median, Day 15, 5 mg/day (n = 3)): 1.98 h
- Tmax ([1]; 5 mg/day, tmax Range, Day 1, 5 mg/day (n = 3)): 1 to 1.95 h
- Tmax ([1]; 5 mg/day, tmax Range, Day 15, 5 mg/day (n = 3)): 1.93 to 1.98 h
- AUC [1, 8]: 401 ± 51.6 ng·h/mL
- Cmax [1, 8]: 49.4 ± 14.8 ng/mL
- Cmax ([1]; 10 mg/day, Day 15, 10 mg/day (n = 3)): 65.9 ± 1.4 ng/mL
- Tmax ([1]; 10 mg/day, tmax Median, Day 1, 10 mg/day (n = 3)): 2 h
- Tmax ([1]; 10 mg/day, tmax Median, Day 15, 10 mg/day (n = 3)): 2.02 h
- Tmax ([1]; 10 mg/day, tmax Range, Day 1, 10 mg/day (n = 3)): 1.92 to 2 h
- Tmax ([1]; 10 mg/day, tmax Range, Day 15, 10 mg/day (n = 3)): 2 to 2.2 h
- Time to steady state (Cmin) ([1]; repeated once-daily oral dosing): ~8 days
- Cmax ([2]; daily dose 5 mg, mean ± SD): 32 ± 9 ng/mL
- AUCτ ([2]; daily dose 5 mg): 238 ± 77 ng·h/mL
- AUCτ ([2]; daily dose 10 mg): 514 ± 231 ng·h/mL
- Difference in clearance between Asian and Caucasian patients [3]: no significant differences
